Here are results for eight compounds from BindingDB's records for doi:10.1016/j.ejmech.2016.05.060 (Xi'An Jiaotong University, 2016).

For assay [1], the target named is T1, Tyrosine-protein phosphatase non-receptor type 1 (Homo sapiens, UniProt P18031).
T1 sequence (P18031 whole entry): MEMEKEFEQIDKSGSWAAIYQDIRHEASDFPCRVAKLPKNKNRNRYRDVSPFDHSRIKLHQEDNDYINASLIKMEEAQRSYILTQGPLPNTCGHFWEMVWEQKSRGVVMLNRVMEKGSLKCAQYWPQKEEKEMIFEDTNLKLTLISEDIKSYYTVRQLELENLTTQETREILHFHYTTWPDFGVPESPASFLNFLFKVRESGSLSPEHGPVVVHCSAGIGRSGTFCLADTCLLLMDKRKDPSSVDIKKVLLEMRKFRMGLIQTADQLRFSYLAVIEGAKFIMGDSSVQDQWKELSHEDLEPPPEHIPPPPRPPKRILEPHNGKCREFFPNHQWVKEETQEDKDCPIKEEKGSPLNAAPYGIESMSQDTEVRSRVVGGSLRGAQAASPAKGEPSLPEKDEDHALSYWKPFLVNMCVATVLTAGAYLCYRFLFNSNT
Kind of assay: Inhibition of human recombinant GST-tagged PTP1B catalytic domain expressed in Escherichia coli BL21-Conden plus (DE3) using pNPP as substrate.

Assay [2] addresses T2, M-phase inducer phosphatase 2 (Homo sapiens, UniProt P30305).
T2 sequence (P30305 whole entry): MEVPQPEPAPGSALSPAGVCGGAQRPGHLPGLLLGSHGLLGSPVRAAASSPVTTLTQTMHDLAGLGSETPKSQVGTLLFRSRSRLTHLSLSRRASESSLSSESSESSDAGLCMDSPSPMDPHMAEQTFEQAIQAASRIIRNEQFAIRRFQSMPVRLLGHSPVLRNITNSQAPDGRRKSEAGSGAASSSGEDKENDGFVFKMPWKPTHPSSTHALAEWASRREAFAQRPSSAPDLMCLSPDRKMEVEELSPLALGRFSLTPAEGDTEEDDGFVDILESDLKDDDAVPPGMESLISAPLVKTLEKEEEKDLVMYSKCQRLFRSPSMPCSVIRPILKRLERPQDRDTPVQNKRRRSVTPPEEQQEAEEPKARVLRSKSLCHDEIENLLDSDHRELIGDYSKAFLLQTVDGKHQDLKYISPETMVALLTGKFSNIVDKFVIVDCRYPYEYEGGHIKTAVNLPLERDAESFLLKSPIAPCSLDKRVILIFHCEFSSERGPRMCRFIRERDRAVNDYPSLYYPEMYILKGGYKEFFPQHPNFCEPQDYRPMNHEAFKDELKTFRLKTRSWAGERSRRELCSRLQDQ
Nature of the assay: Inhibition of human recombinant GST-tagged CDC25B assessed as reduction in dephosphorylation of florigenic phosphatase substrate preincubated for 1 hr followed by substrate addition measured after 1 hr by fluorescence assay. The method, boiled down:
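Purified GST-CDC25B fusion protein was preincubated with compound for 1 h, then fluorescein diphosphate ([…]) was added. Fluorescence was read within the linear range of the reaction after 1 h at room temperature. Na₃VO₄ served as positive control and DMSO as negative control.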

As a reminder, the IC50 is the concentration at which inhibition is half-maximal. As for `CCOC(=O)c1c(C)[nH]c(/C=C2\S/C(=N\c3cccc(F)c3)N(c3cccc(F)c3)C2=O)c1C`, the IC50 in assay [1] was 6.83 µM; in assay [2] it was 3.39 µM. For `CCOC(=O)c1c(C)[nH]c(/C=C2\S/C(=N\c3ccc(F)cc3)N(c3ccc(F)cc3)C2=O)c1C`, the results for the IC50 in assay [1] and in assay [2] were 6.09 µM and 2.87 µM, respectively. Consider `CCOC(=O)c1c(C)[nH]c(/C=C2\S/C(=N\c3ccc(OC)cc3)N(c3ccc(OC)cc3)C2=O)c1C`, for which the IC50 in assay [2] amounted to 2.74 µM.

As for `CCOC(=O)c1c(C)[nH]c(/C=C2\S/C(=N/O)N(C(C)C)C2=O)c1C`, the IC50 in assay [2] came out at 5.83 µM.

Regarding `CCOC(=O)c1c(C)[nH]c(/C=C2\S/C(=N\c3ccccc3F)N(c3ccccc3F)C2=O)c1C`, the IC50 in assay [2] came to 3.66 µM. Consider `CCOC(=O)c1c(C)[nH]c(/C=C2\S/C(=N\c3ccccc3)N(c3ccccc3)C2=O)c1C`, for which the IC50 in assay [1] stood at 8.66 µM. As for `CC(C)N1C(=O)/C(=C/c2ccc(OCCN(C)c3ccccn3)cc2)S/C1=N\O`, in assay [2], the IC50 was 2.47 µM. On the same count and under the same terms, to `[O]=[V]([OH])([OH])[OH]` belongs 0.91 µM.
